Screening data deposited in PubChem by The Scripps Research Institute Molecular Screening Center.
NPY-Y1 PAM-ag = potentiators or agonists of human neuropeptide Y receptor Y1 | NPY-Y1 expressing cells, potentiator/agonist activation | P25929 | hit rate 0.37% among 220,000 | activation, % at 3.6 µM; in the data active = activation above about 33%, passing the limit was not always enough;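 note: cells stimulated with NPY at EC10 then isoproterenol at EC100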
NPY-Y1 antag = NPY-Y1 (human) receptor antagonism; HEK293-CNG Y1 cells, membrane potential fluorescence; NPY at EC95, then isoproterenol; inhibition, % at 3.6 µM; hit rate 1% among 200,000;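 active = inhibition above the campaign mean inhibition of all tested compounds plus 3 SD, cut at about 20% in these data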
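System: HEK293 cells with Y1 receptor plus CNG channel / Probe or stimulus: NPY 25 nM then isoproterenol 1 µM plus Ro 20-1724 25 µM / Compound: one concentration, 3.6 µM, in 0.4% DMSO / Schedule: compound incubation 1 h at room temperature, readout 45 min post-stimulation / Measured by: membrane potential fluorescence / Read-out: % inhibition of NPY effect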
NPY2 pot ag = potentiators or agonists of human neuropeptide Y receptor Y2; P49146; cells expressing NPY-Y2, potentiator/agonist read-out; activation, % at 3.6 µM; hit rate 0.45% among 220,000; in the data active = activation above about 27%;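 note: cells stimulated with NPY near EC25 plus isoproterenol at EC100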
S1P4 ag = activates the human S1P4 receptor. S1P4-expressing cell line, agonist reporter assay. O95977. hit rate 0.35% among 220,000. activation, % at 4.98 µM; in the data active = activation above about 11%
NPY-Y2 antag = blocks the human neuropeptide Y Y2 receptor; NPY-Y2 expressing cells, antagonist mode; inhibition, % at 2.7 µM; hit rate 0.99% among 140,000; in the data active = inhibition above about 17%
S1P4 antagonist = antagonists of human S1P4 receptor. S1P4-expressing cells, antagonist mode, reporter read-out. inhibition, % at 4.98 µM. hit rate 0.26% among 220,000. AID 1510. O95977; in the data active = inhibition above about 29%
S1P4 ag conf = confirmation of human S1P4 receptor agonists; S1P4 agonist cell-based reporter assay; activation, % at 4.98 µM; hit rate 7% among 740; shares compounds with S1P4 ag; in the data active = activation above about 12%
S1P1 agonist = activates human S1P1, counter-screen for S1P4 agonists; shares compounds with S1P4 ag; S1P1 agonist cell-based assay, activation; activation, % at 4.98 µM; hit rate 4% among 740; in the data active = activation above about 21%
Target sequence (P21453 whole entry, looked up): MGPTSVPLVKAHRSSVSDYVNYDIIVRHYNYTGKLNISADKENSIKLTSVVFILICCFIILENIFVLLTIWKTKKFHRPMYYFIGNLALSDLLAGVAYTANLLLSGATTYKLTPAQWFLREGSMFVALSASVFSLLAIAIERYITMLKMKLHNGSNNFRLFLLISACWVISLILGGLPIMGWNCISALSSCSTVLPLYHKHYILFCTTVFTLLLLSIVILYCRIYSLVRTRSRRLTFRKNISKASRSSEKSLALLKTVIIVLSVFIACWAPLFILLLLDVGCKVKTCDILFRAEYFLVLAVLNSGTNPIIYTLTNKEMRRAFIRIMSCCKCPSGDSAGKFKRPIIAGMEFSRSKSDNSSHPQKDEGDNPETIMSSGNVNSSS
S1P4 antag conf = confirmation of human S1P4 receptor antagonists; inhibition, % at 4.98 µM; shares compounds with S1P4 antagonist; S1P4-expressing cell line, antagonist mode, reporter read-out; hit rate 71% among 520; in the data active = inhibition above about 30%
S1P1 antag = human S1P1 antagonism as S1P4 antagonist counter-screen | shares compounds with S1P4 antagonist | cell-based S1P1 antagonist counterscreen, inhibition | inhibition, % at 4.98 µM | hit rate 37% among 520 | AID 1564; in the data active = inhibition above about 40%;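 note: receptor stimulated with S1P near its EC80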
Hits are given with their value; n = inactive; x = no result shown. Most compounds without a hit are left out; they make up all but 2.4% or so of the library.

SMILES	NPY-Y1 PAM-ag	NPY-Y1 antag	NPY2 pot ag	S1P4 ag	NPY-Y2 antag	S1P4 antagonist	S1P4 ag conf	S1P1 agonist	others
CCNc1nc(N2CCCC2)nc(N2CCCC2)n1	n	n	n	n	x	n	x	x
CCOc1ccc(Br)cc1S(=O)(=O)NC(=O)c1ccccc1	n	n	n	n	x	n	x	x
Cc1[nH]c2ccccc2c1/C=N/NC(=S)NCc1ccccc1	n	n	n	n	x	n	x	x
CC(C)CC(=O)Nc1ccc(-c2nnn(CC(=O)NCc3ccco3)n2)cc1	n	n	n	14.2	x	n	n	n
O=C(CCC1CCCCC1)Nc1ccccc1C(=O)N1CCOCC1	n	n	n	n	x	n	x	x
O=[N+]([O-])c1ccc2[nH]c3c(c2c1)CCCC3	n	n	n	15	x	n	n	n
CCOC(=O)C1(CCOc2ccccc2)CCN(Cc2cccn2-c2cccnc2)CC1	n	n	n	n	x	n	x	x
CCN(N)C(=S)Nc1ccc(F)cc1	n	n	n	32.9	x	n	n	n
O=C(O)c1cccc(C(=O)c2cccc(C(=O)O)c2)c1	n	n	n	41.1	x	n	n	n
O=C(N/C(=C/c1ccc(Br)cc1)C(=O)N1CCCC1)c1cccs1	n	n	n	13	x	n	n	n
O=C(N/N=C1\CCCc2ccccc21)c1ccc([N+](=O)[O-])cc1	n	n	n	11.7	n	n	n	n
Cc1ccc(Nc2cc(C)c3ccc(O)cc3n2)cc1C	n	x	n	11.2	x	74.6	n	n	S1P4 antag conf=80.3;S1P1 antag=n
COc1ccc(-c2nnc(SCc3nnc(-c4cccs4)o3)n2CC2CCCO2)cc1 (configuration not stated)	n	n	n	57.1	n	n	n	n
CN(C)S(=O)(=O)c1ccc(Cl)c(NC(=O)CN2CCN(Cc3ccc4c(c3)OCO4)CC2)c1	n	x	n	n	x	n	x	x
Cc1ccn2c(CN(C)CCn3nc(C)cc3C)c(C(=O)N3CCCCCC3)nc2c1	n	n	n	n	x	n	x	x
CCN(CC)S(=O)(=O)c1cc(C(=O)OCC(=O)Nc2cccc(Br)c2)ccc1F	n	n	n	n	n	n	x	x
Cc1ccc(NC(=O)Cn2c(=O)oc3cc(S(=O)(=O)N4CCC(C)CC4)ccc32)cc1C	n	n	n	n	n	n	x	x
CCCC(=O)OCCNc1cc(Sc2nc3ccccc3[nH]2)c2nonc2c1[N+](=O)[O-]	n	n	n	n	n	52	x	x	S1P4 antag conf=106;S1P1 antag=n
COc1ccc(C2CC(c3cccs3)=NN2c2ccc(C=O)cc2)cc1 (configuration not stated)	n	n	n	22.6	n	n	17.1	21.1
Cc1ccc(OCCn2c(=O)oc3ccc(C)cc32)cc1	n	n	n	n	x	n	x	x
CC1=CC(=O)c2ccccc2C1=O	n	n	n	n	n	n	x	x
O=C(OCc1ccc(Cl)cc1)c1ccccc1C(=O)c1ccccc1	n	n	n	n	n	n	x	x
Cc1ccc(N=c2oc3cc(O)ccc3cc2C(N)=O)cc1	n	n	n	34.7	n	n	n	n
O=C(c1ccc(NC(=S)Nc2ccc(Cl)c(Cl)c2)cc1)N1CCCC1	n	n	n	22.9	n	n	n	n
Cc1cc(-n2c(=O)c(C#N)cc3c(=O)n4ccccc4nc32)no1	n	n	n	28.3	n	n	19.6	34.5
SMILES	NPY-Y1 PAM-ag	NPY-Y1 antag	NPY2 pot ag	S1P4 ag	NPY-Y2 antag	S1P4 antagonist	S1P4 ag conf	S1P1 agonist	others
Cc1ccc(S(=O)(=O)N2CCc3ccccc3C2CC(=O)O)cc1 (configuration not stated)	n	x	n	25.9	x	n	n	n
Cc1ccc(NC(=O)CN(c2ccccc2)S(=O)(=O)N(C)C)cc1	n	n	n	n	n	n	x	x
CC(C)c1nnc(NC(=O)Cc2ccc(Br)cc2)s1	n	n	n	n	n	n	x	x
O=C(NCc1cccnc1)/C(=C\c1ccc(-c2ccc(Cl)c(Cl)c2)o1)S(=O)(=O)c1ccccc1	n	24	n	n	17	58	x	x	S1P4 antag conf=108;S1P1 antag=48
CCNC(=S)NNC(=O)c1cc(C)nc2ccccc12	n	n	n	43.7	n	n	n	n
CCc1nnc(N/N=C/c2c(C)[nH]c3ccccc23)n1N	n	n	n	n	x	97	x	x	S1P4 antag conf=n;S1P1 antag=n
CC(=O)N1CCN(C(=S)NC(=O)c2ccc(S(=O)(=O)N3CCOCC3)cc2)CC1	n	n	n	n	n	n	x	x
CN(C(=O)COC(=O)c1ccc2c(=O)n3c(nc2c1)CCC3)C1CCS(=O)(=O)C1 (configuration not stated)	n	n	n	n	x	n	x	x
CCOC(=O)C(=O)NN=C(c1ccccc1)c1ccccc1	n	x	n	n	x	n	x	x
COc1ccc(OC)c(NC(=O)c2ccccc2N(Cc2ccccc2)S(C)(=O)=O)c1	n	n	n	57.5	x	n	n	n
O=C(CSc1nnc2c(n1)[nH]c1ccc(S(=O)(=O)N3CCOCC3)cc12)Nc1ccc(F)c(F)c1	n	n	n	n	x	n	x	x
CN(C(=O)COC(=O)c1nc(-c2ccccc2)n(-c2ccccc2)n1)C1CCS(=O)(=O)C1 (configuration not stated)	n	n	n	n	n	n	x	x
O=C(N/N=C/C=C/c1ccc(Br)cc1)C(O)c1ccccc1 (configuration not stated)	n	n	n	n	n	n	x	x
COc1ccc(Nc2nc(Nc3ccc(OC)cc3)nc(SC3=NCCS3)n2)cc1	n	n	n	n	n	29	x	x	S1P4 antag conf=47;S1P1 antag=n
CC1(C)C(=O)Nc2ccccc2N1C(=O)Cn1ncc(Cl)c(Cl)c1=O	n	x	n	n	x	95	x	x	S1P4 antag conf=87;S1P1 antag=n
COc1cc(NC2=CC(=O)CC(C)(C)C2)cc(OC)c1	n	n	n	28.0	n	n	n	n
Cc1cccc(OCC(=O)Nc2ccc3c(c2)OCO3)c1C	n	n	n	n	n	n	x	x
O=C(NCc1ccco1)c1cc2ccc(O)cc2oc1=O	n	n	n	111.7	n	n	50.8	84.3
Cc1cc(C)n(-c2nc3ccccc3nc2N2CCCC2)n1	n	n	n	87.5	n	n	n	n
COCn1c(-c2ccc(OC)c(OC)c2)nc2ccccc21	n	n	n	n	n	n	x	x
Oc1ccc(C=Nc2ccccc2-c2nc3ccccc3[nH]2)cc1	n	n	n	n	n	n	x	x
CCN(C(=O)CSc1nc2ccccc2c(=O)n1CCOC)C1CCS(=O)(=O)C1 (configuration not stated)	n	n	n	n	x	n	x	x
O=C(CSc1nc2cc(Cl)ccc2s1)Nc1cccc(S(=O)(=O)N2CCOCC2)c1	n	n	n	n	n	n	x	x
O=C(O)c1ccc(N2C(=O)Nc3ccccc3N2O)cc1	n	n	n	n	x	n	x	x
CC(=O)Nc1sc2c(c1C(N)=O)CCN(Cc1ccccc1)C2	n	x	n	n	x	n	x	x
